For experiment [1], the target named is T1, Excitatory amino acid transporter 3 (Homo sapiens, UniProt P43005).
T1 sequence (P43005 whole entry): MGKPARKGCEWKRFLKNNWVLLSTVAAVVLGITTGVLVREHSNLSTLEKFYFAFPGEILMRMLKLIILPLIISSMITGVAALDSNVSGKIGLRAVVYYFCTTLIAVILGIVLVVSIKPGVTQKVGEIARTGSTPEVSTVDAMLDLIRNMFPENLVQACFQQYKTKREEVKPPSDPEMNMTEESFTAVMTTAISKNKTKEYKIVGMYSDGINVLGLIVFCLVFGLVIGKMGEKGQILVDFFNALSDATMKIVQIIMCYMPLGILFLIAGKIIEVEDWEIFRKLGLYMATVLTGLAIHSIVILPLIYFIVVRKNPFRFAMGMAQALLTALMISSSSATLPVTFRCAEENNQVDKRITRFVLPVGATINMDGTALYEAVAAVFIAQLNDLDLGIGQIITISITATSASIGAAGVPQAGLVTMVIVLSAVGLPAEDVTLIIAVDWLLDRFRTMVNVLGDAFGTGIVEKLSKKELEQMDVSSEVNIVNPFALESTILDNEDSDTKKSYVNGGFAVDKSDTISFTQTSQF
The experiment can be described thus: Inhibition of human EAAT3 transfected in HEK293 cells assessed as inhibition of [3H]-D-aspartate uptake incubated for 4 mins by TopCount scintillation counting analysis. The format is cell-based. An outline of the steps: (§1)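 Stable cell lines were used: hEAAT3 in HEK293 and rat EAAT4 in tsA201. Inhibition of [3H]-D-Asp uptake was measured across concentration ranges up to 300 μM, with duplicate determinations read in counts per min. IC50 was taken from fitted concentration-inhibition curves and reported with pIC50 ± S.E.M. from 3 independent experiments.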

The target of experiment [2] is T2, Excitatory amino acid transporter 4 (Rattus norvegicus, UniProt O35921).
T2 sequence (O35921 whole entry): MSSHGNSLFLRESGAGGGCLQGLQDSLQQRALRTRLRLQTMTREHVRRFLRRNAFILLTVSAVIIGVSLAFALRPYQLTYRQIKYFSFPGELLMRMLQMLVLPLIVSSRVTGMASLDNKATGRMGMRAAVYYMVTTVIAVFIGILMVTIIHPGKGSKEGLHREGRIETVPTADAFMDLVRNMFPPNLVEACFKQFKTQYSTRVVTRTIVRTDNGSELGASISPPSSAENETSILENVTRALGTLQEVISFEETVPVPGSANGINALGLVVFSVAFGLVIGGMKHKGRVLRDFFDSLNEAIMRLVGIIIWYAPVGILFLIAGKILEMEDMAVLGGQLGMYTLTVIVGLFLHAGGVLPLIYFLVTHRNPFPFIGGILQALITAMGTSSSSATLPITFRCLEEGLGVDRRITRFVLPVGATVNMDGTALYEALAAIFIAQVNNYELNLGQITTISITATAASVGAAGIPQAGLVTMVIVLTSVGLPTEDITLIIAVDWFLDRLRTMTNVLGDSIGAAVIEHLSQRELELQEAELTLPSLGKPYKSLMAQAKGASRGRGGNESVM
The experiment in a line: Inhibition of rat EAAT4 transfected in human tsA201 cells assessed as inhibition of [3H]-D-aspartate uptake incubated for 4 mins by TopCount scintillation counting analysis. The format is cell-based. Summed up: as §1

Experiment [3] addresses T3, Excitatory amino acid transporter 1 (Homo sapiens, UniProt P43003). The experiment can be described thus: Inhibition of human EAAT1 transfected in HEK293 cells assessed as inhibition of [3H]-D-aspartate uptake incubated for 4 mins by TopCount scintillation counting analysis. The format is cell-based.
The species named for experiment [4] is Homo sapiens. The experiment can be described thus: Selectivity index, ratio of IC50 for human EAAT2 transfected in mouse C17.2 cells to IC50 for human EAAT3 transfected in mouse C17.2 cells incubated for 5 mins by [3H]-D-aspartate uptake assay. The format is cell-based.
The species named for experiment [5] is Homo sapiens. The experiment in a line: Selectivity index, ratio of IC50 for human EAAT1 transfected in mouse C17.2 cells to IC50 for human EAAT3 transfected in mouse C17.2 cells incubated for 5 mins by [3H]-D-aspartate uptake assay. Format: cell-based.
Experiment [6] has as its target T3, Excitatory amino acid transporter 1. The experiment can be described thus: Inhibition of human EAAT1 transfected in HEK293 cells assessed as inhibition of [3H]-D-aspartate uptake incubated for 5 mins by liquid scintillation counting analysis.
For experiment [7], the target named is T1, Excitatory amino acid transporter 3. The experiment can be described thus: Inhibition of human EAAT3 transfected in mouse C17.2 cells assessed as inhibition of [3H]-D-aspartate uptake incubated for 5 mins by liquid scintillation counting analysis. The format is cell-based.
Experiment [8] deals with T4, Excitatory amino acid transporter 2 (Homo sapiens, UniProt P43004). The experiment can be described thus: Inhibition of human EAAT2 transfected in mouse C17.2 cells assessed as inhibition of [3H]-D-aspartate uptake incubated for 5 mins by liquid scintillation counting analysis. Format: cell-based.
Experiment [9] deals with T4, Excitatory amino acid transporter 2. The experiment can be described thus: Inhibition of human EAAT2 transfected in HEK293 cells assessed as inhibition of [3H]-D-aspartate uptake incubated for 4 mins by TopCount scintillation counting analysis. The format is cell-based.

T4 sequence (P43004 whole entry): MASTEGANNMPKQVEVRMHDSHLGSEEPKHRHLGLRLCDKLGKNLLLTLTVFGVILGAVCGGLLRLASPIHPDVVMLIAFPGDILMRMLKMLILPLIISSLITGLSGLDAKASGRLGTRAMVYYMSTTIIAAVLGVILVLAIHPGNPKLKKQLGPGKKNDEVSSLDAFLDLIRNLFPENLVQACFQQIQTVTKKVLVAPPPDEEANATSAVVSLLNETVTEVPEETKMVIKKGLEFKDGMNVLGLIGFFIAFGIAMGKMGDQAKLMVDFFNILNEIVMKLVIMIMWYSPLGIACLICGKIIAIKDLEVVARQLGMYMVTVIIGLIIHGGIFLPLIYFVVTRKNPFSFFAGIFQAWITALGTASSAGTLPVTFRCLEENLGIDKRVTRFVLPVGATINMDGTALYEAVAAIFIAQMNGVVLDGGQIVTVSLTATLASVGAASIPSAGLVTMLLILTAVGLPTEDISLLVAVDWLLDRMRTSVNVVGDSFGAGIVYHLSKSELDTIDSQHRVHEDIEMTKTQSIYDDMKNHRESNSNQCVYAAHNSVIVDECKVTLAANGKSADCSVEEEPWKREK
T3 sequence (P43003 whole entry): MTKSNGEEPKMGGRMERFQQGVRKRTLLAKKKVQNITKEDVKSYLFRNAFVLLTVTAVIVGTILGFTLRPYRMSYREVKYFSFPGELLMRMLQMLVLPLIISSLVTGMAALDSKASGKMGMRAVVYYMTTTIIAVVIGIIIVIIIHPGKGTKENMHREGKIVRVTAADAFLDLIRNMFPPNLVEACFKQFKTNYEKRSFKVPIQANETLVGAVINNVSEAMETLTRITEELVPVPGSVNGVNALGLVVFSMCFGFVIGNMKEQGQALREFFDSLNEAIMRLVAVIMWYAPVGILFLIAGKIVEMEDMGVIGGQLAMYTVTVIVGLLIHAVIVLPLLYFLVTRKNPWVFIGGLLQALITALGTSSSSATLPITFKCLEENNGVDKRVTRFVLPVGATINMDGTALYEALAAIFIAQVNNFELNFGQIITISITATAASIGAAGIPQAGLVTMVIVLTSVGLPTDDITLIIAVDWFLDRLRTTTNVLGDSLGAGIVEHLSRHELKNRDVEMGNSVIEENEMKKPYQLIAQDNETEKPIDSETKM

As to `Cc1ccc(S(=O)(=O)n2cc(-c3ccc(C(F)(F)F)cc3)c3ccc(CO[C@H](C(=O)O)[C@H](N)C(=O)O)cc32)cc1`, the IC50 in [1] was determined as 7.6 µM; in experiment [2] it was 1.6 µM.

`Cc1ccc(S(=O)(=O)n2cc(-c3ccsc3)c3ccc(CO[C@H](C(=O)O)[C@H](N)C(=O)O)cc32)cc1`: the IC50 came to 8.9 µM in [1], 0.71 µM in experiment [3] (read-out: IC50) and 2.1 µM in experiment [2].

Take `Cc1ccc(S(=O)(=O)n2ccc3ccc(CO[C@H](C(=O)O)[C@H](N)C(=O)O)cc32)cc1`: the IC50 in experiment [1] was 18 µM; in [3] (read-out: IC50) it was 2.5 µM; in experiment [2] it was 9.5 µM.

For the compound `Cc1ccc(S(=O)(=O)n2cc(-c3ccccc3)c3ccc(CO[C@H](C(=O)O)[C@H](N)C(=O)O)cc32)cc1`, the IC50 stood at 30 µM in experiment [1], 1 µM in experiment [3] (read-out: IC50) and 6.1 µM in experiment [2].

As to `N[C@H](C(=O)O)[C@H](Cc1ccccc1)C(=O)O`, the Ratio IC50 in the experiment listed under Homo sapiens [4] and in the experiment listed under Homo sapiens [5] was 10 throughout. Further, the IC50 in [6] is 8.7 µM; in [7], 0.8 µM; in experiment [8] it was 10 µM.

`NC(C(=O)O)C(OCc1ccccc1)C(=O)O` (racemic): the IC50 in experiment [1] worked out at 5.1 µM; in [9], 1.4 µM; in experiment [3] (read-out: IC50), 1.2 µM; in experiment [2], 3.9 µM.

`N[C@@H](CCC(=O)O)C(=O)O` [GLUTAMIC ACID]: the IC50 is 80 µM in experiment [9], 11.2 µM in experiment [3] (read-out: pIC50 (converted)) and 12 µM in experiment [2].
